Source: PubChem (several laboratories)
Only some compounds are listed: those with a hit (about 1.3% of all), similar ones and a draw of the others.
HGIII-sPLA2 inh: human group III sPLA2 inhibitors, primary screen, biochemical, QFRET, BODIPY PC-A2 liposome substrate. QFRET BODIPY PC-A2 liposome hydrolysis, fluorescence. inhibition, % at 12.2 µM. actives 0.56% (n = 370,000). AID 743126, 2013;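 active = inhibition above mean plus 3 SD of compounds lying within the high and low control bounds, cut at about 19% in these data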;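 note: 0% = median of test compound wells and 100% = no enzyme DMSO wells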
Target sequence (Q9NZ20 whole entry, looked up): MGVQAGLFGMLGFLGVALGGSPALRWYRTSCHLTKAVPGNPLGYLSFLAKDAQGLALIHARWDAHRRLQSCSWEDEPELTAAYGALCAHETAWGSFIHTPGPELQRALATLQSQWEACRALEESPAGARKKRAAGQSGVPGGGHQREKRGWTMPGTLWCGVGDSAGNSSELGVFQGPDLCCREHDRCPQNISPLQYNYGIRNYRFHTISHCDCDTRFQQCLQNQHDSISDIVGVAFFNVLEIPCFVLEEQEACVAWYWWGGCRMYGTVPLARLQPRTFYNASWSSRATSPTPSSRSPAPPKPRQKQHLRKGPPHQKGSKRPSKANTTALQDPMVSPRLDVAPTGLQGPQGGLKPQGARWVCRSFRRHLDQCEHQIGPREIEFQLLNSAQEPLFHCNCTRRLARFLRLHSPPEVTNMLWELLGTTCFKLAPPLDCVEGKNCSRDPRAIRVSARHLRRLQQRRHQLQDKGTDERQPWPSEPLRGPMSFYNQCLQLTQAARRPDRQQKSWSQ
TAG inh: inhibitors of triacylglycerol accumulation, primary screen, cell-based, uHTS, fluorescence, H9c2. H9c2 cells, Nile Red lipid (TAG) fluorescence; cells loaded with 200 µM oleic acid. inhibition, % at 12.5 µM. actives 0.66% (n = 230,000). AID 651582, 2012;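 active = pattern-corrected inhibition of lipid staining of at least 50% with the nuclear-stain viability signal not falling by more than 50%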;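 note: 0% = DMSO wells and 100% = triacsin C control wells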
Efflux pump mplx: inhibitors of Candida efflux pumps in yeast, primary screen, S. cerevisiae, Nile Red, multiplex; actives 0.44% (n = 330,000); inhibition, % at 10 µM; S. cerevisiae Candida pump triplex; AID 485275, 2010;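 active = plate passing quality check with inhibition over a set limit, or well fluorescence over plate mean plus 4 SD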;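 note: Nile Red retained in pooled yeast measured as flow cytometry median fluorescence; 0% = buffer negative control and 100% = Enniatin B positive control; higher means more Nile Red kept so more efflux inhibition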
MT1-MMP act inh: blockers of MT1-MMP proenzyme processing, primary screen, HT1080 RFP-PRO-GFP cells, GFP/RFP fluorescence | Matrix metalloproteinase-14 (Homo sapiens), P50281 | GFP/RFP ratio fluorescence, overnight; percent of plate control window, DMSO zero | GFP/RFP ratio change, % at 20 µM | actives 0.061% (n = 360,000) | AID 651647, 2012;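 active = GFP/RFP ratio change of at least 30% with cell ATP level not reduced by more than half and red fluorescence within 50% of control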
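Test system: HT1080 cells expressing an RFP-PRO-GFP fluorescent reporter construct / Compound dosing: single-point 20 µM compound, 1% DMSO / Schedule: cells overnight before dosing, compound overnight, 37 °C, 5% CO2 / Evaluation: GFP/RFP fluorescence ratio / Control set: DMSO and RFP-L50D-GFP cell wells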
H9c2 TAG conf: triacylglycerol accumulation inhibitors, retest, confirmation, cell-based, single concentration, Nile Red fluorescence, H9c2; shares compounds with TAG inh; H9c2 lipid accumulation; cells loaded with 200 µM oleic acid; inhibition, % at 12.5 µM; actives 71% (n = 990);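 active = mean inhibition across replicates of 40% or more; inactive = mean inhibition below 40%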;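 note: plate controls were DMSO only wells for no effect and Triacsin C treated wells for full effect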
MT1-MMP act val: MT1-MMP activation inhibitors, hit retest, confirmation, single concentration, fluorescence, HT1080 RFP-PRO-GFP cells | AID 652235, 2013 | actives 10% (n = 200) | inhibition, % at 20 µM | shares compounds with MT1-MMP act inh | GFP and RFP fluorescence ratio, overnight;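 active = inhibition of at least 50% in the primary cell screen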
sPLA2 confirm: human group III sPLA2 inhibitors, confirmation, biochemical, QFRET, triplicate; shares compounds with HGIII-sPLA2 inh; recombinant hGIII-sPLA2, BODIPY PC-A2 QFRET fluorescence; inhibition, % at 12.2 µM; actives 34% (n = 2,000); AID 743280, 2014;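 active = mean inhibition across triplicates above the hit cutoff set in the earlier primary screen, cut at about 19% in these data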;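 note: 0% = enzyme with DMSO and 100% = DMSO wells lacking enzyme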
535nm interf: 535nm fluorescence optical interference, confirmation, artefact control for HGIII-sPLA2 inhibitor project, biochemical, QFRET; shares compounds with HGIII-sPLA2 inh; BODIPY FL product fluorescence interference; inhibition, % at 12.2 µM; actives 8.5% (n = 2,000); AID 743282, 2014;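 active = average inhibition above the solvent-only control mean plus 3 SD, cut at about 6% in these data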;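 note: 0% = DMSO with substrate plus product and 100% = DMSO with substrate alone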
Active calls of the source: *; · = no result given.

SMILES | HGIII-sPLA2 inh | TAG inh | Efflux pump mplx | MT1-MMP act inh | H9c2 TAG conf | others
O=C(Cn1c(=O)oc2ccccc21)N1CCOCC1 | 8.5 | -5.2 | 0.1 | 2.4 | ·
COc1cc(-c2noc(C)c2C#Cc2ccc(N)cc2)cc(OC)c1OC | 0.4 | 56.9* | -0.1 | 28.7 | 46.5*
COc1ccc(Oc2nc(-c3ccccn3)nc3ccccc23)cc1 | 0.4 | 62.3* | 0.0 | -2.6 | 53.4*
NC(Cc1ccc(C(F)(F)F)cc1)c1csc(Nc2nncc3ccccc23)n1 (configuration not stated) | 20.9* | 52.4* | · | -13.8 | 67.8* | sPLA2 confirm=1.8;535nm interf=-3.2
O=C(CCl)N(c1ccc(Cl)cc1)c1c[nH]c2ccccc12 | -20.2 | · | 0.1 | -19.6 | ·
Cc1nc(N/N=C/c2cccc(F)c2)cc(N2CCOCC2)n1 | 14.4 | 64.3* | 0.0 | -2.6 | 67.8*
CCCN1C(=O)/C(=C2/C=Cc3ccccc3N2CC)SC1=S | 21.2* | 40.4 | 0.1 | 45.2* | · | MT1-MMP act val=44.3;sPLA2 confirm=50.7*;535nm interf=13.3*
COc1ccc(/C=C/C(=O)NC(=S)NNC(=O)Cc2cccs2)cc1 | 13.6 | -5.3 | -0.3 | 0.2 | ·
NC(c1csc(Nc2ccc(C(=O)c3ccccc3)cc2)n1)C1CCCCC1 (configuration not stated) | 7.3 | 56.8* | · | -9.7 | 36.2
CN1C2=N[C@@H](c3ccccc3)CC(=O)N2/C(=C\c2ccccc2)[C@H]1c1ccccc1 | -3.9 | · | · | · | ·
CC(C)(C)OC(=O)[C@H](Cc1ccccc1)NC(=O)c1ncn2c1c(=O)[nH]c1ccc(Br)cc12 | -0.6 | 64.8* | · | -4.0 | 77.0*
OCCCN1CCC2(CCC(c3ccccc3)CC2)C1 (configuration not stated) | 0.2 | · | · | · | ·
Cc1ccc(S(=O)(=O)N2CCOCC2)cc1C(=O)Nc1ccccc1N1CCOCC1 | 0.4 | -5.5 | 0.1 | -0.9 | ·
CC(C)N(C)c1ncnc2c1ncn2[C@H]1CN(Cc2ccc(F)cc2)C[C@@H](CO)O1 | -3.3 | 10.6 | · | 1.1 | ·
O=C(CSc1nc2ccccc2s1)NNC(=S)Nc1ccc(Br)cc1 | 23.2* | -31.1 | -0.3 | 3.7 | · | sPLA2 confirm=3.2;535nm interf=0.1
O=C1NC(c2cccc3ccccc23)Nc2ccc(Cl)cc21 (configuration not stated) | -3.3 | 52.1* | · | 17.3 | 36.5
C=CCC[C@H](Cc1ccc(F)cc1)C(=O)OC[C@H](C)NC(=O)[C@@H](CC=C)CC(=O)N[C@H](CO)Cc1ccccc1 | -0.5 | 54.6* | 0.0 | 14.9 | 43.6*
CCOC(=O)C1CCN(C(=O)C2(NC(=O)Nc3ccccc3Cl)CCCCC2)CC1 | -1.1 | 70.4* | -0.2 | -11.0 | 38.4
Cc1ccc(N=Nc2ccc(O)c3ncccc23)cc1C | 0.3 | · | -0.2 | 11.4 | ·
CC(C)CN1CCC(CN2C(=S)NC[C@@H]2Cc2ccccc2)CC1 | 5.5 | · | · | · | ·
O=C(COc1ccccc1-c1ccccc1)N/N=C/c1cccc2ccccc12 | 3.6 | 63.2* | -0.1 | 7.3 | 36.0
CCOc1ccc(CSc2nc(C)cc(COC)c2C#N)cc1OCC | -4.1 | · | -0.1 | -2.0 | ·
COC(=O)[C@]12C[C@H](CC(=O)NCC3CCCCC3)C(=O)N(Cc3ccc(Cl)cc3Cl)C1=C[C@H](C(C)C)O[C@@H]2C1CC1 | 15.9 | · | · | · | ·
CC(C)(C)c1ccc(C(=O)NNc2cc(N3CCCCC3)nc(N3CCCCC3)n2)cc1 | -4.5 | 59.8* | 0.1 | -12.2 | 35.9
Cc1cccc(OCC(=O)NCc2ccccc2)c1 | 2.6 | · | 0.0 | 1.3 | ·
SMILES | HGIII-sPLA2 inh | TAG inh | Efflux pump mplx | MT1-MMP act inh | H9c2 TAG conf | others
O=C(CSc1ccccc1)Nc1ccccc1C(=O)N1CCCC1 | 2.5 | -19.7 | 0.1 | 0.6 | ·
COc1ccc(Nc2nc(N)c3ccccc3n2)c(OC)c1 | 3.9 | 6.7 | -0.1 | 39.4* | · | MT1-MMP act val=26.7
CC(C)C[C@H]1CNC(=S)N1CC1CCCN1C[C@H](CC(C)C)N1C[C@H](CC(C)C)N(CCc2ccccc2)C1=S (some centres not stated) | -15.4 | 74.3* | · | 1.5 | 81.5*
CCOc1ccc(CCNC(=O)c2cc3sccc3n2CC)cc1OCC | -10.4 | 79.1* | 0.4 | 8.3 | 39.8
Cc1ccc(NC(=S)NNC(=O)C2CC2c2ccc(C)cc2)cc1 (configuration not stated) | 14.7 | -6.3 | -0.1 | -1.4 | ·
O=C(N/N=C/c1ccc(Cl)cc1)c1n[nH]c2c1CCCC2 | 21.3* | 58.8* | -0.1 | 14.4 | 37.0 | sPLA2 confirm=-2.3;535nm interf=-5.1
Cc1cc(C(=O)CSc2nnc(NCc3ccccc3)s2)c(C)n1C | -7.4 | 51.3* | 0.0 | -2.5 | 27.1
CCC[C@H]1[C@@H](OC(=O)NCc2ccc(C(F)(F)F)cc2)CC[C@@]23CCCN2C(=O)CCC[C@@H]13 | -7.5 | · | · | · | ·
O=C(/C=C/c1ccccc1)OCC(=O)c1c[nH]c2ccccc12 | -18.5 | -14.0 | -0.2 | 4.6 | ·
O=C(N/N=C/c1ccc2c(c1)OCO2)c1cc(-c2ccncc2)nc2ccccc12 | 0.1 | 53.7* | -0.5 | 5.9 | 66.9*
Cc1ccc(NC(=O)C(c2ccccc2)c2ccccc2)c(O)c1 | -54.0 | · | -0.3 | -2.6 | ·
CCn1c(C)nc2cc(C(=O)NNC(=S)Nc3ccccc3OC)ccc21 | 9.8 | · | 0.0 | · | ·
CC(C)CCNC(=O)CCCc1ccccc1 | 7.0 | 8.5 | -0.1 | 1.6 | ·
CN(C)c1ccc(NC(=O)Nc2nc(C(N)C3CCCCC3)cs2)cc1 (configuration not stated) | 20.3* | 74.4* | · | -4.2 | 55.6* | sPLA2 confirm=23.4*;535nm interf=-7.3
